Only some compounds are listed: those with a hit (about 3.5% of all), similar ones and a draw of the others.
MrgX1 antagonist: antagonists of human MrgX1 receptor, primary screen, HEK293 cells, Fluo-4 calcium flux; 310,000 tested, 1.3% active; BAM8-22 antagonism; hits give low values; Mas-related G-protein coupled receptor member X1 (Homo sapiens), Q96LB2; B-score at 10 µM;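 active = calcium-response B-score plate-corrected more than 3 library SD below zero, starting fluorescence within 5 deviations, no agonist response on first addition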;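 also: peak minus trough fluorescence over baseline after final BAM8-22 challenge near maximal dose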
Target sequence (Q96LB2 whole entry, looked up): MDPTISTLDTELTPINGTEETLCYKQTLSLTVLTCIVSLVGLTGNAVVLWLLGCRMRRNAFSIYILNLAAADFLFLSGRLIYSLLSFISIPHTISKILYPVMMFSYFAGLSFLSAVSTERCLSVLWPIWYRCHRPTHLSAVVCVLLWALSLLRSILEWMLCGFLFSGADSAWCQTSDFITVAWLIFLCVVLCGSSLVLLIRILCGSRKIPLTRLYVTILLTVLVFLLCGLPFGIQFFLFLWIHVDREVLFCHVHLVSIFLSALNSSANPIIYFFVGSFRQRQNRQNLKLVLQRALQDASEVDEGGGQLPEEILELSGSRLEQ
MrgX1 ag: agonists of human MrgX1 receptor, primary screen, HEK293 cells, Fluo-4 calcium flux; AID 588627, 2011; B-score at 10 µM; 310,000 tested, 0.44% active; Fluo-4 calcium fluorescence, agonist mode; hits give high values;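 active = calcium response B-score plate-corrected fluorescence ratio at least 3 library SD, with starting fluorescence B-score inside 5 SD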
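Material: MrgX1-expressing HEK293 cells / Dosing: compound as first of three additions / Incubation: overnight seeding, then 1 h dark dye loading / Signal: Fluo-4 NW calcium fluorescence / Evaluation: B-scored fluorescence response ratio / Benchmarks: positive and negative control wells on each plate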
MrgX1 allo act: positive allosteric modulators of MrgX1, primary screen, HEK293 cells, Fluo-4 calcium flux. 310,000 tested, 0.63% active. Mas-related G-protein coupled receptor member X1 (Homo sapiens), Q96LB2. B-score at 10 µM. FDSS; hits give high values;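 active = plate-corrected calcium response at least 3 library SD above typical, normal starting fluorescence, not activating the receptor alone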;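 also: compound read alongside a low EC10 to EC30 dose of BAM8-22 agonist; peak minus trough fluorescence over baseline measured at the second addition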
RGS4 block: RGS4 inhibitors, primary screen, cell-based, HEK293 M3R inducible RGS4, calcium flux | Regulator of G-protein signaling 4 (Homo sapiens), P49798 | Fluo-4 calcium flux; hits give high values; triggered by carbachol at its EC20 | B-score at 10 µM | 310,000 tested, 0.45% active | AID 463165, 2010;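 active = B-score, a plate-corrected calcium signal, over three deviations above library mean, with baseline fluorescence within five deviations of library mean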;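 also: RGS4 expression induced by doxycycline in cells with stable M3 receptor; B-score is computed from the integrated fluorescence ratio over baseline after carbachol; higher B-score means a larger calcium signal and so more RGS4 inhibition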
Target sequence (P49798 whole entry, looked up): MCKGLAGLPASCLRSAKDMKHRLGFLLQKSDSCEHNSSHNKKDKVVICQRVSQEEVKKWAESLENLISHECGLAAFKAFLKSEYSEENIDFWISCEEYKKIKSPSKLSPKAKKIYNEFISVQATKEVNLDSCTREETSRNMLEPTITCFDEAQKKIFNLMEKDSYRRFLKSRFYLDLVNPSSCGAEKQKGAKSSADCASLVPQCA
RGS4 act: RGS4 potentiators or activators, primary screen, cell-based, HEK293 M3R inducible RGS4, calcium flux. 310,000 tested, 0.92% active. AID 463111, 2010. B-score at 10 µM. carbachol calcium flux Fluo4; hits give low values;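 active = B-score of the integrated calcium signal more than 4 SD below the library mean, with starting fluorescence not abnormally high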;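 also: negative B-score means reduced calcium response which marks RGS4 activation or potentiation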
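Assay system: HEK293 FlpIn-TREx cells, stable M3R, doxycycline-inducible RGS4 / Probe or stimulus: carbachol, ECmax concentration / Times: overnight RGS4 induction, 30 min dye load 37 °C, 20 min compound RT / Signal: kinetic calcium fluorescence imaging with Fluo4-AM dye, 2 µM / Measure: Agonist-evoked peak-minus-minimum fluorescence over baseline, integrated ratio, B score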
An asterisk follows results filed as active; i = inactive; nt = no result given.

SMILES	MrgX1 antagonist	MrgX1 ag	MrgX1 allo act	RGS4 block	RGS4 act
CC1(C)CCc2c([nH]c3ccccc3c2=O)O1	i	i	i	i	-7*
COc1ccc(C2=C(CC(=O)O)C(=O)CC2)cc1	i	i	i	i	i
COCC(=O)Nc1ncc(S(=O)(=O)c2ccc([N+](=O)[O-])cc2)s1	i	i	i	i	i
C=CCn1c(CCCNC(=O)C(C)(C)C)nc2ccccc21	i	i	i	i	i
CCN(Cc1ccccc1)C(=O)c1ccc(Cl)cc1[N+](=O)[O-]	i	i	i	i	i
CCN1C(=O)[C@H]2[C@@H](c3ccc(C)cc3)N3C(=O)N(c4ccc(OC)cc4)C(=O)[C@@]3(C)[C@H]2C1=O	i	i	i	i	i
COc1ccccc1-c1c(C)oc2cc(OC(=O)c3ccco3)ccc2c1=O	i	i	i	i	i
COc1cc(CCC(=O)NNC(=O)c2cccc(Cl)c2)cc(OC)c1OC	i	i	i	i	i
CCOC(=S)SCC(=O)N1CCc2cc(OC)ccc2C1C1C(=O)CCCC1=O (stereo unspecified)	i	i	i	i	i
CCOc1cc(/C=C2/C(=N)N3C(=NC2=O)SN=C3S(C)(=O)=O)ccc1OC(=O)c1ccco1	i	i	13*	i	i
CC(C)(C)NC(=O)C(=O)NN=C1CCCCCCCCCCC1	i	i	i	i	i
Cn1nc(-c2ccc(C(=O)NC3CCCCC3)cc2)c2ccccc2c1=O	i	i	9.5*	i	i
CCc1ccccc1N(C)S(=O)(=O)c1cc(-c2cc(C)no2)ccc1OC	i	i	i	i	i
COc1ccc(S(=O)(=O)Cc2ccc(C(=O)NCCc3cc(OC)ccc3OC)o2)cc1	i	i	7.5*	i	i
CCC1Oc2ccccc2N(CC(=O)NC2CC2)C1=O (stereo unspecified)	i	i	i	i	i
O=C(NC(=S)NNC(=O)[C@H]1C[C@@H]1c1ccccc1)c1ccc(F)cc1	i	i	i	i	i
Cc1c(CCC(=O)NC2CC2)c(=O)oc2cc(O)ccc12	i	i	i	i	i
COc1cccc(CNc2ncnc3cc(OC)c(OC)cc23)c1	i	i	i	i	i
Cc1cccc(NS(=O)(=O)c2ccc(-n3cccn3)cc2)c1C	i	i	i	i	i
Cc1ccc(-n2nc3ccc(NC(=O)/C=C/c4ccco4)cc3n2)cc1	-6.3*	i	i	i	i
CCn1c(C)nc2cc(C(=O)NNC(=S)NC(=O)c3ccccc3)ccc21	i	i	7.4*	i	i
CC(C)[C@@H]1CC[C@@H](C)C[C@H]1OC(=O)C[n+]1cc(-c2ccc(Cl)cc2)n2c1CCCCC2	-7.4*	i	i	i	i
N#CCCN(Cc1ccccc1)C(=O)Nc1ccccc1	i	i	i	i	i
Cc1ccc(C)c(N2CCN(C(=O)c3ccc(CS(=O)Cc4cccc(Cl)c4)o3)CC2)c1 (stereo unspecified)	i	i	i	i	-8.7*
CCCCCc1ccc(OCCOCCn2c[n+](C)c3ccccc32)c(CCCCC)c1	nt	nt	nt	i	-7.6*
SMILES	MrgX1 antagonist	MrgX1 ag	MrgX1 allo act	RGS4 block	RGS4 act
C(=N\N(Cc1ccccc1)c1ccccc1)/c1cccnc1	i	i	i	i	-7.9*
C#CCNC(=O)C1=C[C@@H](c2ccc(C#C)cc2)[C@H](CCCO)[C@@H](OCC)O1	-8.4*	i	i	i	i
Cc1ccc2c(CN3CCC(C)CC3)cc(=O)oc2c1	i	i	i	i	i
COc1ccc(OC)c(S(=O)(=O)N2CCN(c3ccccc3)CC2)c1	i	i	i	i	i
CC(C)CCNC(=O)CCc1nnc2n(CCCOC(C)C)c(=O)c3ccccc3n12	i	i	i	i	i
Cc1ccc(C(O)(CCN2CCCCC2)c2ccccc2)cc1 (stereo unspecified)	i	i	i	i	-7.6*
CCOc1ccc2[nH]c(=O)c(CN(Cc3nnnn3Cc3ccco3)C3CCCCC3)cc2c1	i	27*	i	i	i
COC(=O)CC1=C(C(=O)OC)C(c2cccc(OCC(N)=O)c2)C(C#N)=C(N)O1 (stereo unspecified)	i	34*	i	i	i
CCN(CC)c1ccc(/C=C(\C#N)C(=O)c2ccc(Br)cc2)cc1	i	30*	i	i	i
CC(=O)/C(=N\Nc1ccccc1)Sc1cccc2cccnc12	-4.7*	i	i	i	i
CC(=O)c1cccc(NC(=O)/C(=C/c2ccncc2)NC(=O)c2ccccc2)c1	i	i	i	i	i
CS(=O)(=O)Nc1cccc(C2=NN(S(C)(=O)=O)C(c3ccc4c(c3)OCO4)C2)c1 (stereo unspecified)	-7.6*	i	i	i	i
CN(C)Cc1nc2c(c(=O)[nH]1)C1(CCCCC1)Cc1ccccc1-2	i	i	i	i	i
CCc1cc2c3c(c(=O)oc2cc1O)CCCC3	-5.5*	i	i	i	i
NC(=S)Cc1ccc(Cl)cc1Cl	i	i	i	i	i
NS(=O)(=O)c1ccc(-c2ccc(/C=C3\SC(=S)N(C4CCS(=O)(=O)C4)C3=O)o2)cc1 (stereo unspecified)	-8.6*	i	i	i	i
Cc1ccc(OCC(=O)NCCCNC(=O)c2cccnc2)cc1	i	i	i	i	i
O=C(c1cc(-c2ccccc2)nc2ccccc12)N1CCOCC1	i	i	i	i	i
Cc1nn2c3c(cnc2c1-c1ccccc1)C(=O)CC(c1ccco1)C3 (stereo unspecified)	i	i	i	i	i
CN(C)c1ccc(/C=C(\C#N)C(=O)c2ccccc2)cc1	-6.3*	i	i	i	i
COc1cc(CC(=O)NCCCc2ccccc2)cc(OC)c1OC	i	i	i	i	i
O=C1N/C(=N\S(=O)(=O)Cc2ccccc2)S/C1=C/c1cccc([N+](=O)[O-])c1	i	i	i	i	i
